SUMO1-SIM PPI – alters human SUMO1 binding to SIM partners; P63165; SUMO1 binding to a labelled peptide, TR-FRET, 1 h; inhibition, % at 20 µM; 360,000 compounds, 0.33% hits; in the data active = inhibition above about 37%
Target sequence (P63165 whole entry, looked up): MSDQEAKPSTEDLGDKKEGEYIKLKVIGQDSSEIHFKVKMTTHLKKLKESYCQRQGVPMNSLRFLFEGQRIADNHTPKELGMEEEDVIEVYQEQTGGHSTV
NadD block – blocks S. aureus nicotinate mononucleotide adenylyltransferase. purified NadD enzyme, colorimetric absorbance read-out. inhibition, % at 20 µM. 360,000 compounds, 0.78% hits. AID 602399; in the data active = inhibition above about 26%
Scp-1 inhibitor – Scp-1 (human) phosphatase inhibition; Q9GZU7; Recombinant Scp1, phosphopeptide, malachite green phosphate absorbance; inhibition, % at 20 µM; 340,000 compounds, 0.88% hits; AID 493091;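 active = inhibition above about 50% at 20 µM, limit read from the data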;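 also: plate controls were DMSO wells with enzyme for no effect and wells lacking enzyme for full effect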
Target sequence (Q9GZU7 76-261 limits assumed): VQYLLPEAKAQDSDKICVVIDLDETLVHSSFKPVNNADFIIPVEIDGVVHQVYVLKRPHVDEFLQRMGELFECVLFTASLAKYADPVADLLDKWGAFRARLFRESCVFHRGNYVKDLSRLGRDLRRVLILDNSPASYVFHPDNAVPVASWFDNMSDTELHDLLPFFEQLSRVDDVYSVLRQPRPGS
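Times: enzyme reaction 45 min at room temperature, colour 5 min, stabilisation 30 min. Material: SCP-1 catalytic fragment, aa 76-261. Medium: Acidic Tris acetate buffer with magnesium and detergent. Signal: colorimetric free-phosphate detection, absorbance 630 nm. Read-out basis: % inhibition of SCP-1 phosphate liberation. Reagent: Phosphorylated 17-residue peptide substrate.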
STEP inh – STEP (human) phosphatase inhibition. recombinant STEP, OMFP fluorogenic substrate, fluorescence. inhibition, % at 20 µM. 360,000 compounds, 0.25% hits;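 active = inhibition at 20 µM, scaled per plate between control wells, above about 37%, limit read from the data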;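 also: 0% = DMSO with enzyme and substrate and 100% = substrate only without enzyme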
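System: STEP phosphatase, cell-free reaction; Buffer or medium: Bis-Tris pH 6.0 buffer with DTT, detergent; Incubation: 20 min at room temperature, dark; Measured by: fluorescence, 480/540 nm.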
DNMT1 block – inhibitors of human DNMT1; DNMT1 molecular beacon, Hinp1I cleavage, fluorescence; P26358; inhibition (reported as % activation of signal), % at 10 µM; AID 588458; 360,000 compounds, 0.83% hits; in the data active = inhibition above about 50%
LMPTP inh – blocks human LMPTP phosphatase. P24666. recombinant LMPTP-A, OMFP fluorogenic substrate, fluorescence intensity. inhibition, % at 20 µM. 360,000 compounds, 0.22% hits;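 active = compounds that cut the enzyme signal by at least half of the control window in the single-dose screen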;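 also: plate controls were DMSO wells with enzyme plus substrate for no effect and substrate without enzyme for full effect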
Target sequence (P24666 whole entry, looked up): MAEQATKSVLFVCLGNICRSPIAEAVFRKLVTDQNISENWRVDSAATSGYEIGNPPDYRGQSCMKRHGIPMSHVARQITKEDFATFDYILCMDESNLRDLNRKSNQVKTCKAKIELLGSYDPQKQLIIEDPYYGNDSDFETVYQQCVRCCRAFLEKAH
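Test system – LMPTP-A phosphatase enzyme · Quantity – 0.625 nM LMPTP-A final · Reagent – OMFP substrate, 400 µM final · Dosing – one test concentration per compound, 20 µM, with 3% DMSO overall · Timing – 50 min enzyme reaction at room temperature, protected from light · Detection – fluorescence intensity · Controls – substrate-only low control, DMSO enzyme-plus-substrate high control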
DNMT1 interf DR – shows spectral interference in the DNMT1 beacon assay; shares compounds with DNMT1 block; molecular beacon fluorescence, spectral interference counter-screen; IC50, µM; 200 tested, under 10 active; AID 602382; call rule not given here
DNMT1 confirm – DNMT1 inhibition confirmation, single concentration; 2,300 compounds, 8% hits; shares compounds with DNMT1 block; DNMT1 molecular beacon HinP1I cleavage, fluorescence; inhibition, % at 10 µM;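 active = average inhibition of at least 30% in the single-concentration confirmation test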
DNMT1 interf – counter-screen for DNMT1 inhibitors: spectral interference. shares compounds with DNMT1 block. DNMT1 molecular beacon spectral interference counterscreen, fluorescence 485/520. activation (fluorescence interference), % at 10 µM. 2,300 compounds, 1% hits. AID 602387;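 active = activation of at least 30% at 10 µM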;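 also: DNMT1 catalytic domain with a HinP1I cleavage step and a FAM/dabcyl DNA beacon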
The depositor's hits bear a star; x = no result given; ! = not active in a repeat. Only some compounds are listed: those with a hit (about 2.3% of all), similar ones and a draw of the others.

SMILES | SUMO1-SIM PPI | NadD block | Scp-1 inhibitor | STEP inh | DNMT1 block | LMPTP inh | DNMT1 confirm | DNMT1 interf | others
CCc1nc2c(OCc3cc(Cl)cc(Cl)c3)cccn2c1N(C)C(=O)c1cccc(OC)c1 | 9 | 5 | x | 4 | -8 | 9 | x | x
O=C(CSCc1ccc(Cl)cc1)Nc1ccc(-c2nnc(-c3ccccc3)o2)cc1 | 4 | -3 | 31 | 14 | 72* | 17 | 2 | -1
Cc1nc(NC(=O)CC(C)C)sc1-c1csc(Nc2ccc(Cl)cc2Cl)n1 | 4 | 26 | 2 | -3 | -28 | 1 | x | x
O=C(O)c1ccc(-c2ccc(/C=C3\NC(=O)N(Cc4ccc(Cl)cc4)C3=O)o2)cc1Cl | 25 | 14 | 81* | 49* | 88* | 10 | 60* | -1 | DNMT1 interf DR=>99
O=[N+]([O-])c1ccc(/C=C/c2ccc3cccc(O)c3n2)cc1 | -4 | 23 | -4 | 1 | 67* | 0 | 9 | 2
NS(=O)(=O)c1ccc(N=C2C(=O)Nc3ccccc32)cc1 | -29 | -6 | -3 | -2 | -1 | -1 | x | x
CC(C)NC(=O)C1(C)CN(S(C)(=O)=O)CC(=O)N1CCCn1ccnc1 (configuration not stated) | -6 | x | x | x | x | -6 | x | x
CCOC(=O)C1CCCN(C(=O)c2cccnc2Oc2ccccc2)CC1 (configuration not stated) | 2 | 2 | x | 1 | 3 | 0 | x | x
CC1(C(=O)NS(=O)(=O)c2ccc(F)cc2F)CCN1C(=O)C/C=C/c1ccccc1 (configuration not stated) | 4 | 0 | x | -5 | -1 | -1 | x | x
COc1cc2cc(Oc3ccc4ccc(=O)oc4c3)c(=O)oc2cc1O[C@@H]1O[C@H](CO)[C@@H](O)[C@H](O)[C@H]1O | 4 | 3 | 24 | 1 | 105* | 2 | 61* | -1 | DNMT1 interf DR=>99
Cc1ccccc1OCC(=O)NCCCNC(=O)c1ccncc1 | -2 | -4 | -1 | -1 | 78* | 0 | 1 | 4
COCCNc1nc(NCc2ccccc2OC)c2sccc2n1 | 0 | -12 | x | 0 | -2 | 46 | x | x
COc1ccccc1Nc1cc2cc(Br)ccc2c(=O)[nH]1 | 23 | 14 | 11 | 17 | 69* | 9 | 0 | 3
CC(C)NC(=O)c1cccc2c(-c3ccc(F)c(F)c3)coc12 | 14 | -3 | x | 2 | 4 | 1 | x | x
O=C1Nc2c(Cl)cc(Cl)cc2C1=O | -5 | 1 | -2 | 2 | 60* | 0 | 16 | -13 | DNMT1 interf DR=>99
COc1ccc(OC)c(N2C(=O)c3ccccc3C2c2nnnn2-c2ccc3c(c2)OCCO3)c1 (configuration not stated) | -5 | -2 | x | x | x | -1 | x | x
COc1cccc(CNC(=O)Cc2ccc(Br)cc2)c1 | 7 | 0 | 0 | -2 | 70* | 0 | 2 | 2
CCCCN1C(=O)C(CC(=O)NCC2CCCCC2)CC(C(=O)N2CCCCCC2)=C1C (configuration not stated) | 3 | 16 | x | x | x | -2 | x | x
COc1ccc2nc(N3C(=O)/C(=C/c4ccc(Cl)cc4)NC3=S)sc2c1 | 29 | 28 | 1 | 11 | 100* | 27 | 1 | -4
CC(C)=CCc1c(O)ccc2c1OC(c1ccc(O)c(O)c1)CC2=O (configuration not stated) | 5 | 1 | -4 | -3 | -19 | 1 | x | x
O=C(N/N=C/c1ccc(OC(=O)c2ccc(Br)cc2)cc1)c1ccncc1 | -3 | -8 | 7 | 15 | 57* | 1 | 6 | 2
COc1cc2c(C#N)c(N3CCCC3)nc(N)c2c(N)n1 | 56* | 5 | 0 | 18 | 99* | 29 | 3 | 4
Cc1ccc(NC(=O)CN(C)S(=O)(=O)c2ccc3c(c2)n(C)c(=O)c(=O)n3C)c(C)c1 | 4 | 7 | 1 | 1 | -1 | -2 | x | x
Cc1cccc(N2CCN(C(C(=O)NCc3ccccc3)c3ccc(C(F)(F)F)cc3)CC2)c1C (configuration not stated) | -2 | x | x | x | x | 0 | x | x
O=C(O)c1cc(O)c2c(c1)C(=O)c1cc(O)cc(O)c1C2=O | 20 | -7 | 64* | 9 | 81* | 4 | 16 | -2
SMILES | SUMO1-SIM PPI | NadD block | Scp-1 inhibitor | STEP inh | DNMT1 block | LMPTP inh | DNMT1 confirm | DNMT1 interf | others
Cc1ccc(C(=O)N/C(=C/c2ccc(-c3ccc([N+](=O)[O-])cc3)o2)C(=O)NCCCN(C)C)cc1 | -52 | 2 | 15 | 0 | 2 | -2 | x | x
CCNc1ccc(S(=O)(=O)N(C)C)cc1NCC(=O)Nc1ccccc1Cl | -2 | -2 | 6 | 13 | -3 | -1 | x | x
COc1ccc(NC(=O)c2ccccc2NC(=O)COc2ccccc2)cc1 | 3 | 3 | -2 | 0 | 55* | 0 | 2 | -4
c1ccc2c(c1)C1=NCCN1c1ccccc1-2 | 2 | -1 | x | 3 | 66* | 3 | 48* | 0 | DNMT1 interf DR=>99
COc1ccc2ccccc2c1C(O)c1nccn1C (configuration not stated) | -19 | 1 | -14 | -20 | 62* | -1 | 0 | 2
O=S(=O)(c1cc(O)ccc1O)c1cccc2c(S(=O)(=O)c3cc(O)ccc3O)cccc12 | 58* | 26 | 69* | 84* | 95* | 75* | 83* | 3 | DNMT1 interf DR=>99
Cc1nnsc1-c1c(C(=O)N2CCOCC2)c(C)nn1-c1ccccc1 | 10 | -1 | -4 | -1 | -2 | 0 | x | x
CCOC(=O)c1c(C)[nH]c(C(=O)OCC(=O)Nc2ccc(OCC)cc2)c1C | -4 | -1 | 21 | -3 | 69* | 0 | -1 | -2
N=C1SC(c2ccccc2)C(=O)N1c1ncc(Cc2ccccc2)s1 (configuration not stated) | -2 | 12 | 0 | -2 | 8 | -1 | x | x
c1ccc(Sc2cccc3ccccc23)c(CNC2=NCCN2)c1 | -10 | 16 | 29 | -4 | 9 | 2 | x | x
CC1(C(=O)NCc2ccccc2)CSCC(=O)N1Cc1cccs1 (configuration not stated) | 2 | x | x | x | x | 0 | x | x
O=C(c1ccc(N2CCCC2=O)cc1)N1CCN(c2cccc(C(F)(F)F)c2)CC1 | -1 | -1 | -7 | -1 | 1 | 1 | x | x

Bioassay records: PubChem BioAssay, Sanford-Burnham Center for Chemical Genomics
